The results in this text go back to ChEMBL document CHEMBL1138650, “Inactivation of human S-adenosylhomocysteine hydrolase by covalent labeling of cysteine 195 with thionucleoside derivatives” (Bioorg Med Chem Lett, 2004).

SMILES strings stand for the structures.

Assay [1] addresses T1, Adenosylhomocysteinase (Homo sapiens, UniProt P23526). As to the kind of experiment: Inactivation rate constant for human placental S-adenosyl-homocysteine hydrolase. In a few lines: (§1)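 Recombinant human placental enzyme, purified to homogeneity, at 2 µM, preincubated at 37°C with inhibitor at various concentrations and times in 20 mM potassium phosphate pH 7.5, 1 mM EDTA. Ki and kinact come from a double reciprocal plot of pseudo-first-order inactivation rate versus 1/[I].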
Target sequence in this assay (P23526 2-432 limits assumed): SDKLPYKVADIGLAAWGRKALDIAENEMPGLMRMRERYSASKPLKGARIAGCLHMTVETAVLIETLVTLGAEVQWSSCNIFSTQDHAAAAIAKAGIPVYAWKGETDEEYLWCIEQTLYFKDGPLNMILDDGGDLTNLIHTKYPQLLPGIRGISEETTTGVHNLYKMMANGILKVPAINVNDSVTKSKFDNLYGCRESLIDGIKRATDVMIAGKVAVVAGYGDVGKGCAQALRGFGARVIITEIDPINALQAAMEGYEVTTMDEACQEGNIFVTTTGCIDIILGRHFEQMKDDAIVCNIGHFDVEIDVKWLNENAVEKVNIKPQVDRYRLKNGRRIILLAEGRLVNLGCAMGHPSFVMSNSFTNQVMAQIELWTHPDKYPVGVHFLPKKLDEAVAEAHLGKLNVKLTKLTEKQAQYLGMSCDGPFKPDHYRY

The target of assay [2] is T1, Adenosylhomocysteinase. As to the kind of experiment: Binding affinity for human placental S-adenosyl-homocysteine hydrolase. A digest of the protocol:
as §1
Target sequence in this assay (P23526 whole entry): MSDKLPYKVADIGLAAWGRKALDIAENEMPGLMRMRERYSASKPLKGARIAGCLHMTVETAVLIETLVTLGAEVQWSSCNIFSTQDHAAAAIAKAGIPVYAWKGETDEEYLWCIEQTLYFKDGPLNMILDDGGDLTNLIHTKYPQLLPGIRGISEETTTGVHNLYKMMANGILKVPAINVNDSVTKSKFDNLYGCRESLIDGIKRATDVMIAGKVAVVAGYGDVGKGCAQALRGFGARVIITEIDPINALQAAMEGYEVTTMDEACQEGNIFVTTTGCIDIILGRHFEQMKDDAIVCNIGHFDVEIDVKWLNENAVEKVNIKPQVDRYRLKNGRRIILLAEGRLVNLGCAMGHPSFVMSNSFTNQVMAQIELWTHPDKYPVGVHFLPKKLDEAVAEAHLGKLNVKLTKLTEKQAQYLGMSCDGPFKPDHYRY

In the case of `Nc1ncnc2c1ncn2C1O[C@H]([C@H]2CS2)[C@@H](O)[C@H]1O` (stereo not given in full), at Adenosylhomocysteinase [1], the Kinact is 0.03 min⁻¹. This compound came in with a Ki on Adenosylhomocysteinase [2] of 50 µM.

`CSSC[C@H]1OC(n2cnc3c(N)ncnc32)[C@H](O)[C@@H]1O` (stereo not given in full) yielded a Kinact on Adenosylhomocysteinase [1] of 0.05 min⁻¹. This compound also showed a Ki on Adenosylhomocysteinase [2] of 19 µM.

For `Nc1ncnc2c1ncn2C1O[C@@H](CSSC[C@H]2OC(n3cnc4c(N)ncnc43)[C@H](O)[C@@H]2O)[C@H](O)[C@@H]1O` (stereo not given in full), the Kinact on Adenosylhomocysteinase [1] came to 0.05 min⁻¹. On Adenosylhomocysteinase [2], the Ki was determined as 96 µM.

For the compound `Nc1ncnc2c1ncn2C1O[C@H](CS)[C@@H](O)[C@H]1O` (stereo not given in full), the Kinact at Adenosylhomocysteinase [1] came to 0.04 min⁻¹. Affinity at Adenosylhomocysteinase [2] was put at a Ki of 4 µM.

`Nc1ncnc2c1ncn2C1OC([C@@H]2CS2)[C@@H](O)[C@H]1O` (single isomer, unassigned) returned a Kinact at Adenosylhomocysteinase [1] of 0.1 min⁻¹. This compound also showed a Ki at Adenosylhomocysteinase [2] of 105 µM.
